High-throughput results deposited in PubChem BioAssay by several laboratories.
Most compounds without a hit are left out; they make up all but 4.7% or so of the library.
MrgX1 ag – activates human MrgX1 receptor signaling | Q96LB2 | MrgX1-HEK293 cells, Fluo-4 calcium fluorescence, agonist mode; hits give high values | B-score at 10 µM | actives 0.44% (n = 310,000) | AID 588627;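 active = calcium response B-score plate-corrected fluorescence ratio at least 3 library SD, with starting fluorescence B-score inside 5 SD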
Target sequence (Q96LB2 whole entry, looked up): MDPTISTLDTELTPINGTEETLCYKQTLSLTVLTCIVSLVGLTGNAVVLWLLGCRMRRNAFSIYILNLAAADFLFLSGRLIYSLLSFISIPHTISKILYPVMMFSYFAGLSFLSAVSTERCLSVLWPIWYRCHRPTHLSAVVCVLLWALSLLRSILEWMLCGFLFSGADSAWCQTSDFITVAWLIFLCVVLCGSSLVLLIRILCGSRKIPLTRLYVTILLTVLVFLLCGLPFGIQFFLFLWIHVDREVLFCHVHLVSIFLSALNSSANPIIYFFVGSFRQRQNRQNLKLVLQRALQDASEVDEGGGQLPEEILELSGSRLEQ
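Assay system: MrgX1-expressing HEK293 cells / Amount: fifteen thousand cells per well / Doses: test compound in the initial addition of three / Timing: cells plated overnight, dye loaded 0.5 h 37 °C, 0.5 h room temperature / Technique: kinetic calcium dye fluorescence, Fluo-4 NW / Control set: positive and negative controls per plate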
MrgX1 allo act – human MrgX1 positive allosteric modulation, primary screen; actives 0.63% (n = 310,000); Q96LB2; B-score at 10 µM; MrgX1-HEK293, Fluo-4 calcium flux, FDSS; hits give high values;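 active = plate-corrected calcium response at least 3 library SD above typical, normal starting fluorescence, not activating the receptor alone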;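 also: compound read alongside a low EC10 to EC30 dose of BAM8-22 agonist; peak minus trough fluorescence over baseline measured at the second addition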
KCC2 mod – modulates chloride dependent transport by human KCC2; B-score of Tl+ flux slope (higher = more flux/activation; lower = inhibition) at 10 µM; actives 2.2% (n = 190,000); KCC2 cells, thallium flux FluoZin-2 fluorescence; Q9H2X9; AID 1456;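 active = thallium flux slope and its plate-corrected score both differing from the plate sample mean at a set confidence after two filtering rounds, in either direction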;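 also: slope of fluorescence scaled to starting intensity during 10 to 20 s after thallium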
RGS4 pot – potentiators or activators of RGS4 | HEK293 M3R/inducible RGS4, carbachol calcium flux Fluo4; hits give low values | B-score at 10 µM | actives 0.92% (n = 310,000);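 active = B-score of the integrated calcium signal more than 4 SD below the library mean, with starting fluorescence not abnormally high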;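 also: negative B-score means reduced calcium response which marks RGS4 activation or potentiation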
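test system = HEK293 cells with stable M3R and inducible RGS4 | schedule = recording 10 s baseline at 1 Hz, 100 s post-agonist | technique = Fluo4-AM (2 µM) calcium-flux fluorescence, kinetic read | measure = Agonist-evoked peak-minus-minimum fluorescence over baseline, integrated ratio, B score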
RGS4 inh – inhibitors of human RGS4; P49798; B-score at 10 µM; AID 463165; HEK293 M3R/RGS4 inducible, Fluo-4 calcium flux; hits give high values; triggered by carbachol at its EC20; actives 0.45% (n = 310,000);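 active = B-score, a plate-corrected calcium signal, over three deviations above library mean, with baseline fluorescence within five deviations of library mean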;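 also: RGS4 expression induced by doxycycline in cells with stable M3 receptor; B-score is computed from the integrated fluorescence ratio over baseline after carbachol; higher B-score means a larger calcium signal and so more RGS4 inhibition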
Target sequence (P49798 whole entry, looked up): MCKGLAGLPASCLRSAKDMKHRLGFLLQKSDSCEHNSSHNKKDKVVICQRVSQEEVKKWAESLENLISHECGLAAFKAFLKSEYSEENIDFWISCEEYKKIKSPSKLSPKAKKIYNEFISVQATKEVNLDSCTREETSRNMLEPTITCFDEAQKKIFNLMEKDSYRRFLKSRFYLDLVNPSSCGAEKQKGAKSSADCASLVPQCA
MrgX1 antag – human MrgX1 receptor antagonism, primary screen | Q96LB2 | AID 588676 | actives 1.3% (n = 310,000) | MRGX1-HEK293 calcium flux, Fluo-4, BAM8-22 antagonism; hits give low values | B-score at 10 µM;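 active = calcium-response B-score plate-corrected more than 3 library SD below zero, starting fluorescence within 5 deviations, no agonist response on first addition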;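 also: peak minus trough fluorescence over baseline after final BAM8-22 challenge near maximal dose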
KCC2 sec1 – KCC2 (human) modulation, secondary assay; shares compounds with KCC2 mod; HEK293-KCC2, thallium flux, FluoZin2 fluorescence; hits give high values; normalised thallium flux (F/F0 slope) at 10 µM; actives 15% (n = 3,700); AID 1713;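 active = thallium flux slope above the same plate's solvent-only control mean plus 3 SD; inconclusive = the two replicate wells disagree; inactive = no significant difference from solvent-only control wells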
KCC2 bumet counter – thallium flux despite bumetanide block in KCC2 cells, secondary assay 3; normalized thallium flux at 10 µM; actives 49% (n = 3,700); AID 1714; HEK293-KCC2 + bumetanide/ouabain, thallium flux FluoZin2; hits give high values; shares compounds with KCC2 mod;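 active = thallium entry rate above the same plate's blocked-transporter control wells by more than 3 SD; inconclusive = the two repeat wells disagree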;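 also: raw slope of fluorescence over initial fluorescence between 10 and 20 s after thallium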
KCC2 sec2 – confirmation of human KCC2 transport modulators; shares compounds with KCC2 mod; HEK293-KCC2, thallium flux FluoZin2 fluorescence; actives lie on both sides; F/F0 rise rate, 10–20 s post-thallium; normalized thallium flux at 10 µM; actives 23% (n = 3,700);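 active = thallium flux slope more than 3 SD above or below the plate's solvent-only control mean, mostly below; inconclusive = the two repeat wells disagreed; inactive = no significant shift from solvent-only controls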;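 also: raw slope with 0.1% DMSO as baseline and bumetanide as block control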
HEK293 Tl flux – acts in parental HEK cells, KCC2 counter-screen; shares compounds with KCC2 mod; HEK293 parental cells, thallium flux FluoZin2, ouabain; baseline-ratio fluorescence slope, 10–20 s after thallium; thallium flux rate (normalised fluorescence) at 10 µM; actives 46% (n = 3,700); AID 1716;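 active = thallium flux rate significantly above the same plate's solvent-only control wells, beyond their mean plus 3 SD; inconclusive = the two replicate wells gave conflicting results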
KCC2 ouabain – confirmation of human KCC2 modulators with ouabain. HEK293-KCC2, thallium flux FluoZin2 fluorescence; bidirectional: low = inhibitor, high = activator. raw Tl+ flux slope (below DMSO = inhibition, above = activation) at 10 µM. shares compounds with KCC2 mod. actives 48% (n = 3,700);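 active = thallium flux slope beyond 3 SD from same-plate DMSO control mean in most replicates, usually higher, sometimes lower; inconclusive = repeat tests gave conflicting results; inactive = no significant difference from controls in most replicates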;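 also: slope of initial-normalized fluorescence between seconds 10 and 20 after thallium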
HEK counter2 – acts in parental HEK cells, second KCC2 counter-screen | shares compounds with KCC2 mod | HEK293 parental, thallium flux FluoZin-2 fluorescence slope | thallium flux slope at 10 µM | actives 33% (n = 3,700) | AID 1718;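 active = thallium flux slope above the same plate's solvent-control mean plus 3 SD in both duplicate wells; inconclusive = duplicate wells that disagreed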;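 also: run without ouabain in cells lacking the KCC2 cotransporter; slope of fluorescence scaled to its starting value between 10 and 20 s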
RGS4 activ val – RGS4 activation, validation assay. shares compounds with RGS4 pot. HEK293 M3R/RGS4 inducible, carbachol calcium flux Fluo4. inhibition, % at 10 µM. actives 89% (n = 1,100);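 active = inhibition above 3 SD of the buffer control wells, cut at about 41% in these data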;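 also: signal is the integrated peak-minus-minimum Fluo4 fluorescence over baseline ratio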
RGS4 act ctr – activity in cells without induced RGS4 expression. inhibition, % at 10 µM. shares compounds with RGS4 pot. actives 82% (n = 1,100). HEK293 M3R non-induced RGS4, Fluo4 calcium flux; after carbachol challenge at its EC90. AID 602283;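 active = inhibition exceeding 3 SD of buffer-only control wells, cut at about 26% in these data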;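 also: percent drop in integrated peak-minus-baseline over baseline Fluo4 ratio after carbachol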
The depositor's hits bear a star; i = inactive; ? = inconclusive; . = not tested or not shown.

SMILES | MrgX1 ag | MrgX1 allo act | KCC2 mod | RGS4 pot | RGS4 inh | MrgX1 antag | KCC2 sec1 | KCC2 bumet counter | KCC2 sec2 | HEK293 Tl flux | KCC2 ouabain | HEK counter2 | others
COc1ccc(C(c2nnnn2Cc2cccs2)N2CCN(c3ccccc3F)CC2)cc1 (configuration not stated) | i | i | -4.13* | -7.64* | i | i | 0.00684 | ? | ? | 0.00758 | 0.0176* | 0.011 | RGS4 activ val=0.0;RGS4 act ctr=0.0
CC(=O)/C(=N/Nc1ccc([N+](=O)[O-])cc1)N1CCCc2ccccc21 | i | i | 0.333 | i | i | i | . | . | . | . | . | .
O=S(=O)(N1CCOCC1)N1CCOCC1 | i | i | . | i | i | i | . | . | . | . | . | .
CCCCCC1=CCC/C1=N\NC(=O)c1ccc2c(c1)OCO2 | i | i | -0.786 | i | i | i | . | . | . | . | . | .
COc1ccc(OC)c2sc(NC(=O)CCS(=O)(=O)c3ccccc3)nc12 | i | i | 0.0159 | i | i | i | . | . | . | . | . | .
CCSC1=C(C#N)C(c2ccc(C)o2)CC(=O)N1 (configuration not stated) | i | i | -0.0241 | i | i | i | . | . | . | . | . | .
C=CCN1C(=O)c2ccc(C(=O)N3CCN(S(=O)(=O)c4cccc(F)c4)CC3)cc2C1=O | i | i | . | i | i | i | . | . | . | . | . | .
C[C@H](NC(=O)COc1ccc(Cl)cc1)C(=O)N1CCC2(CC1)NCCc1[nH]cnc12 | i | i | . | i | i | i | . | . | . | . | . | .
S=c1[nH]nc(-c2ccc(Cl)cc2Cl)n1Cc1ccccc1 | i | i | 8.95* | -7.75* | i | i | 0.00593 | 0.0388* | ? | 0.0206* | 0.0335* | 0.0231* | RGS4 activ val=91.0*;RGS4 act ctr=57.8*
CCCn1nc([N+](=O)[O-])c(C(C#N)c2nc3ccccc3o2)c(Cl)c1=O (configuration not stated) | i | i | -6.58* | i | i | i | 0.00722 | ? | 0.022* | 0.00576* | 0.0119* | 0.00886
O=C(NCCOc1ccc(F)cc1)c1ccccc1SCc1ccccc1 | i | i | -5.45* | -7.71* | i | i | 0.00513 | ? | 0.0188* | 0.00588* | 0.0116* | 0.00893 | RGS4 activ val=92.5*;RGS4 act ctr=73.8*
CCCCCN(C(=O)CCC(=O)OC(C)C(=O)NC1CCCCC1)c1c(N)n(CCCC)c(=O)[nH]c1=O (configuration not stated) | i | i | . | i | i | i | . | . | . | . | . | .
O=C(NCc1ccco1)c1nc2c(nnn2Cc2ccccc2Cl)c(=O)[nH]1 | i | i | -3.33* | i | i | i | 0.00823 | 0.00668 | 0.0285 | ? | 0.0144* | 0.0089
CN(C)CCCn1cnc2c1c(=O)[nH]c(=O)n2Cc1ccccc1 | i | i | . | i | i | i | . | . | . | . | . | .
CCCCCN1C/C=C\C(c2ccc(OC)cc2)N(Cc2ccc(F)cc2)C(=O)C1 (configuration not stated) | i | i | -2.52* | i | i | i | 0.00962 | 0.00486 | ? | 0.00702 | 0.017* | 0.00987
O=C(c1cc(-c2ccccc2Cl)nc2ccccc12)N1CCC1 | i | i | . | i | i | i | . | . | . | . | . | .
COc1cc(NC(=O)c2ccc(COc3ccccc3Br)o2)cc(OC)c1OC | i | i | . | i | i | i | 0.00549 | 0.00455 | 0.0246* | 0.0061* | 0.0154* | 0.0104
COc1cccc(C2c3c(-c4ccccc4O)n[nH]c3C(=O)N2Cc2ccco2)c1 (configuration not stated) | i | i | -0.00682 | i | i | i | . | . | . | . | . | .
COc1cc(CC(=O)Nc2ccc(S(=O)(=O)Nc3ncccn3)cc2)cc(OC)c1OC | i | i | -4.02* | i | i | i | 0.00955 | 0.0063 | 0.0344 | 0.00954* | 0.0204 | 0.0123
CC(CNC(=O)c1ccccc1Cl)NC(=O)c1ccccc1Cl (configuration not stated) | i | i | . | i | i | i | . | . | . | . | . | .
COc1ccc(-c2noc(N3CCCC(C(=O)Nc4ccccc4F)C3)n2)cc1 (configuration not stated) | i | i | . | i | i | i | . | . | . | . | . | .
Cc1[nH]c2ccccc2c1Cc1n[nH]c(=S)n1C | i | i | -6.37* | -8.19* | i | i | 0.0098 | 0.0059 | 0.0237* | 0.00751 | 0.0109* | 0.0116 | RGS4 activ val=0.0;RGS4 act ctr=0.0
CCCCn1c(-c2csc(CCC)c2)n[nH]c1=S | i | i | 37.2* | -12* | i | i | ? | 0.0799* | 0.0442* | 0.0322* | 0.0408* | 0.0314* | RGS4 activ val=58.5*;RGS4 act ctr=83.8*
CCCS(=O)(=O)c1nc(S(=O)(=O)c2ccc(C)cc2)c(N2CCCC(C)C2)s1 (configuration not stated) | i | i | . | i | i | i | . | . | . | . | . | .
O=C(Oc1ccc(/C=N/O)cc1)c1ccccc1 | i | i | -0.189 | i | i | i | . | . | . | . | . | .
COC(=O)C(NS(C)(=O)=O)(c1c(C)[nH]c2ccccc12)C(F)(F)F (configuration not stated) | i | i | -4.42* | i | i | i | 0.0069 | ? | 0.0275 | 0.00827 | 0.0186 | 0.0107
CCOC(=O)c1ccc(NC(=O)CSc2nc3ncccc3[nH]2)cc1 | i | i | 0.157 | i | i | i | . | . | . | . | . | .
